The record followed here is ChEMBL document CHEMBL4118036, “α-Glucosidase Inhibitors from Salvia circinata” (J Nat Prod, 2017).

Calls of active or inactive are those of the source. The calls are words filed in the database; no cut-off is given here.

A short description of assay [1]: Inhibition of rat intestinal alpha-glucosidase using p-nitrophenyl-alpha-D-glucopyranoside as substrate pretreated for 10 mins followed by substrate addition measured after 30 mins. A digest of the protocol:
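Rat intestinal acetone powder (40 mg/mL in 100 mM PBS, pH 7) as enzyme source. Test agents were dissolved in PBS or MeOH–PBS (1:1), then preincubated with the enzyme for 10 min at 37 °C. p-Nitrophenyl-α-D-glucopyranoside was added (20 mM stock in PBS) and incubated for 30 min at 37 °C. Absorbance read at 405 nm; IC50 derived per earlier reports.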

The test system of assay [2] is Mus musculus. Briefly: Antihyperglycemic activity in ICR mouse assessed as reduction in postprandial blood glucose levels at 5 mg/kg, ig pretreated for 30 mins followed by oral sucrose challenge measured at 30 mins interval for 120 mins by OSTT. Type of assay: functional, organism-based.
The species entered for another assay is Rattus norvegicus. In words: Potency index, ratio of acarbose IC50 to test compound IC50 for rat intestinal alpha-glucosidase.
In a further assay the target is T1, Alpha-glucosidase (Blautia obeum, UniProt A0A173Z7B1).
T1 sequence (A0A173Z7B1 whole entry): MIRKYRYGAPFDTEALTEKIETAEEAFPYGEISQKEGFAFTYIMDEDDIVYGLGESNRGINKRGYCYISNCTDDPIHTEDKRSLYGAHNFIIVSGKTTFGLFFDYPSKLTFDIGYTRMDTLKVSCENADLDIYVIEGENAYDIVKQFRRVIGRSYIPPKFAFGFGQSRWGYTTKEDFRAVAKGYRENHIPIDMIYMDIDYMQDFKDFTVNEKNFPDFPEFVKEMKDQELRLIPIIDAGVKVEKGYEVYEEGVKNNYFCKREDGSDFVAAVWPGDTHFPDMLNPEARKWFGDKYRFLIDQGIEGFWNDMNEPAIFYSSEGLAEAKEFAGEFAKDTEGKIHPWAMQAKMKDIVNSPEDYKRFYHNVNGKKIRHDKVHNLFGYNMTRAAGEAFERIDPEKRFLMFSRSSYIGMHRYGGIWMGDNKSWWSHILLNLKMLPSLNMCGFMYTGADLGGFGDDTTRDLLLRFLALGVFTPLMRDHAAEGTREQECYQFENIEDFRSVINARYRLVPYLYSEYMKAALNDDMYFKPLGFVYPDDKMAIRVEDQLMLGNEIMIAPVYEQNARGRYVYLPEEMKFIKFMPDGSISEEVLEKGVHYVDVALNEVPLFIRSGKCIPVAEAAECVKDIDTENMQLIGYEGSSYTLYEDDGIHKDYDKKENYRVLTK
Briefly: Inhibition of recombinant Ruminococcus obeum ATCC 29174 alpha-glucosidase expressed in Escherichia coli BL21(DE3) using p-nitrophenyl-alpha-D-glucopyranoside as substrate pretreated for 10 mins followed by substrate addition measured after 3 hrs. Set-up: species or system Blautia obeum ATCC 29174. A digest of the protocol: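 Enzyme from E. coli BL21-DE3/pET12b grown in LB at 37 °C and induced with 0.5 mM IPTG for 8 h. Cells were sonicated in 50 mM bis-TRIS propane pH 8.0 and the lysate clarified. Enzyme (5.2 mg/mL) was preincubated with test agents for 10 min at 37 °C. pNP-α-glucoside was added (20 mM stock) and incubated for 3 h at 37 °C.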

In assay [3] the test system is Mus musculus. In words: Antihyperglycemic activity in ig dosed ICR mouse assessed as reduction in postprandial blood glucose levels pretreated for 30 mins followed by oral sucrose challenge measured at 30 mins interval for 120 mins by OSTT. It counts as functional, organism-based.

By IC50 is commonly meant the concentration at which inhibition is half-maximal. Regarding `C[C@H]1O[C@H](O[C@H]2[C@H](O)[C@@H](O)[C@@H](O[C@H]3[C@H](O)[C@@H](O)C(O)O[C@@H]3CO)O[C@@H]2CO)[C@H](O)[C@@H](O)[C@@H]1N[C@H]1C=C(CO)[C@@H](O)[C@H](O)[C@H]1O` (stereo partly specified) [ACARBOSE], the IC50 in assay [1] is 100 µM. Moreover, the outcome with Mus musculus [2] was Active. Take `COc1ccc(-c2cc(=O)c3c(O)c(O)c(OC)cc3o2)cc1OC`: the IC50 in assay [1] turned out to be 1800 µM. On the same count and under the same terms, the same measure for `CC(=O)CC[C@]1(C)[C@H](C)CC[C@@]23COC(=O)C2=C[C@@H](O[C@@H]2O[C@H](CO)[C@@H](O)[C@H](O)[C@H]2O)C[C@@H]31`: greater than 10000 µM; for `O=c1cc(-c2ccc(O)cc2)oc2cc(O[C@@H]3O[C@H](CO)[C@@H](O)[C@H](O)[C@H]3O)cc(O)c12` [APIGETRIN]: 200 µM. Regarding `COc1cc(-c2cc(=O)c3c(O)c(O)c(OC)cc3o2)ccc1Oc1ccc(-c2cc(=O)c3c(O)c(O)c(OC)cc3o2)cc1OC`, the IC50 in assay [1] was determined as 39 µM. For the same compound, the Ratio IC50 in the assay filed under Rattus norvegicus was determined as 2.5. Consider `COC1OC(=O)C=C1CC[C@]1(C)[C@H](C)CC[C@@]23COC(=O)C2=C[C@@H](O[C@@H]2O[C@H](CO)[C@@H](O)[C@H](O)[C@H]2O)C[C@@H]31` (stereo partly specified), for which the IC50 in assay [1] was greater than 10000 µM. `C[C@@H]1CC[C@@]23COC(=O)C2=C[C@@H](O[C@@H]2O[C@H](CO)[C@@H](O)[C@H](O)[C@H]2O)C[C@@H]3[C@]1(C)CCc1ccoc1`: the results for the IC50 (in assay [1]; on Alpha-glucosidase) were 500 µM and 400 µM, respectively. Also, the Activity entry in the assay on Mus musculus [3] was “Dose-dependent effect”.

Consider `C[C@@H]1CC[C@@]23COC(=O)C2=C[C@@H](O[C@@H]2O[C@H](CO)[C@@H](O)[C@H](O)[C@H]2O)C[C@@H]3[C@]1(C)CCC1=CCOC1=O`, for which the IC50 in assay [1] was greater than 10000 µM.

For the compound `COc1cc2oc(-c3ccc(O)c(O)c3)cc(=O)c2c(O)c1O`, the IC50 was 810 µM in assay [1] and 60 µM at Alpha-glucosidase. Besides, the Activity result in the assay on Mus musculus [3] is “Dose-dependent effect”. Turning to `CO[C@@H]1C=C(CC[C@]2(C)[C@H](C)CC[C@@]34COC(=O)C3=C[C@@H](O[C@@H]3O[C@H](CO)[C@@H](O)[C@H](O)[C@H]3O)C[C@@H]42)C(=O)O1`, the IC50 in assay [1] is greater than 10000 µM.
